Reference: article PMC8220551 (International Journal of Pharmaceutics: X, 2021)

Assay: Permeation study in Kerski diffusion cells with PermeaPad biomimetic barrier
Type: in vitro ADME
Conditions: in the investigated time interval (up to 60 min), pH 7.4, 37 °C
Procedure, shortened: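 Drug-loaded minitablets, composite films or solutions (0.2 mg per 0.64 cm2) placed in donor; composites applied to buffer-moistened membrane. Acceptor: 10 mM dipotassium hydrogen phosphate, pH 7.4, stirred 350 rpm, 37 °C. Samples at 5, 10, 15, 20, 25, 30, 40, 50, 60 min with medium replacement. Quantified by HPLC with fluorescence detection (excitation 278 nm); mean ± SD, n = 3.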

NC(=O)CC[C@@H]1NC(=O)[C@H](Cc2ccccc2)NC(=O)[C@H](Cc2ccc(O)cc2)NC(=O)CCSSC[C@@H](C(=O)N2CCC[C@H]2C(=O)N[C@H](CCCN=C(N)N)C(=O)NCC(N)=O)NC(=O)[C@H](CC(N)=O)NC1=O [DDAVP, 1-desamino-8-D-arginin-vasopressin]
cumulative drug concentration permeated: ~2.6 μg/cm^2
